# Species on record: Mus musculus
# Test: (§1) Antagonist activity against Voltage-gated sodium channel in Swiss-Webster mouse primary cerebrocortical neurons assessed as inhibition of veratridine-induced sodium influx by SBFI-AM dye based fluorescence assay
# In short: (§2)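 Primary cortical neurons from E17 Swiss-Webster mouse embryos, plated at 1.5 × 10^5 cells/well and used at 7–9 days in vitro. Cells were loaded with 10 μM SBFI-AM plus 0.02% Pluronic F-127 for 1 h at 37 °C in Locke's buffer (pH 7.4), then equilibrated 15 min. Baseline was read for 60 s, then compound and/or veratridine was added. Ex 340/380 nm, em 505 nm, background-corrected 340/380 ratio. IC50 from a three-parameter logistic fit, 4–7 experiments.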
row,SMILES,inhibition
1,C[C@@H]1CCCC(=O)N(C)/C=C/CC[C@@H](C)C(=O)O[C@@H](C(C)(C)C)C1,Dose-dependent effect
2,C[C@H]1CCCC(=O)N(C)/C=C/CC[C@H](C)C(=O)O[C@H](C(C)(C)C)C1,Dose-dependent effect

# Test system: not listed separately
# Test: as §1
# In short: as §2
row,SMILES,IC50
1,C[C@@H]1CCCC(=O)N(C)/C=C/CC[C@@H](C)C(=O)O[C@@H](C(C)(C)C)C1,2.1 µM
2,CNC(=O)CCC[C@@H](C)C[C@@H](OC(=O)[C@@H](C)CCCCO)C(C)(C)C,> 10 µM
3,C[C@H](CCCC(N)=O)C[C@@H](OC(=O)[C@H](C)CC/C=C/I)C(C)(C)C,> 10 µM
4,C[C@@H]1CCCC(=O)N(C)/C=C/CC[C@H](C)C(=O)O[C@@H](C(C)(C)C)C1,> 10 µM
5,C[C@@H]1CCCC(=O)N(C)/C=C/CC[C@@H](C)C(=O)O[C@H](C(C)(C)C)C1,19.1 µM
6,C[C@@H]1CCCC(=O)N(C)CCCC[C@@H](C)C(=O)O[C@@H](C(C)(C)C)C1,3 µM
7,C[C@H]1CCCC(=O)N(C)/C=C/CC[C@H](C)C(=O)O[C@H](C(C)(C)C)C1,4 µM
8,C[C@@H]1CCCC(=O)N(C)CCCC[C@H](C)C(=O)O[C@@H](C(C)(C)C)C1,4.5 µM
9,C[C@H]1CCCC(=O)N(C)/C=C/CC[C@@H](C)C(=O)O[C@H](C(C)(C)C)C1,> 10 µM
10,C[C@@H]1CCCC(=O)N(C)/C=C/CC[C@H](C)C(=O)O[C@H](C(C)(C)C)C1,21 µM
11,CNC(=O)CCC[C@@H](C)C[C@@H](OC(=O)[C@H](C)CCCC(=O)O)C(C)(C)C,> 10 µM
12,CNC(=O)CCC[C@@H](C)C[C@@H](OC(=O)[C@H](C)CCCCO)C(C)(C)C,> 10 µM

# From ChEMBL document CHEMBL3352348, “Detailed analysis of (-)-palmyrolide a and some synthetic derivatives as voltage-gated sodium channel antagonists” (J Nat Prod, 2014)
